Calls of active or inactive are those of the source. No cut-off for these calls is given here.
Assays:
[1] = Stability of the compound in 0.1 M HCl at pH 1 assessed as compound remaining at 100 uM after 3 hrs by RP-HPLC analysis; format: physicochemical; conditions: read-out: Stability
[2] = Stability of the compound in phosphate buffer at pH 7.4 assessed as half life at 100 uM by RP-HPLC analysis; format: physicochemical
Procedure, shortened: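 Compound held at 37 °C, final concentration 100 µM. Aliquots taken over time and analysed by RP-HPLC (C18; acetonitrile/water 55:45 with 0.1% TFA). Pseudo-first-order rate constants and half-lives obtained by fitting remaining ester versus time to one-phase exponential decay.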

[3] = Stability of the compound in human serum assessed as half life at 200 uM by RP-HPLC analysis; format: ADME, cell-free
Procedure, shortened: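 Compound added from 10 mM acetonitrile stock to human serum preheated to 37 °C. Disappearance followed by RP-HPLC (C18; acetonitrile/water 55:45, 0.1% TFA). Half-life from pseudo-first-order fit.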

[4] = target: Prostaglandin G/H synthase 1 (Homo sapiens) (UniProt P23219); test: Inhibition of COX1 in human platelets assessed as inhibition of A23187-stimulated TXB2 production at 100 uM pre-incubated for 30 mins before addition of A23187 measured after 10 mins by EIA
Chain of Prostaglandin G/H synthase 1 (Homo sapiens) (P23219 whole entry): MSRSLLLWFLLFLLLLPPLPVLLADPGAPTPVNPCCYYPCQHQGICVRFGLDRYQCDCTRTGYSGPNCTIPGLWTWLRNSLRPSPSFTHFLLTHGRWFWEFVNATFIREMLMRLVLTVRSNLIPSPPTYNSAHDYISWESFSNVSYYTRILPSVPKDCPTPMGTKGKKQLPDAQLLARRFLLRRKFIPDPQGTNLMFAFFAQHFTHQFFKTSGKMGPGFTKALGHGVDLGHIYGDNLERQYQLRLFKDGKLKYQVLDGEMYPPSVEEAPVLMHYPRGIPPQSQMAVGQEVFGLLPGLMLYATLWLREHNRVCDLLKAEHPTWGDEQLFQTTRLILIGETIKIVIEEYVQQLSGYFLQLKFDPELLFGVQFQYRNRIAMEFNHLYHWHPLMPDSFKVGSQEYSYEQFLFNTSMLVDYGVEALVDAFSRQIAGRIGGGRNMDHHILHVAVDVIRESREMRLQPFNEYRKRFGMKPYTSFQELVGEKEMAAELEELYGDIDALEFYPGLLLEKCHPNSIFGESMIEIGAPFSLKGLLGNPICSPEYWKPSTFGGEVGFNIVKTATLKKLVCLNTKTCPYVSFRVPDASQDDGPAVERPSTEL
Procedure, shortened: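 Washed human platelets (10⁸ cells/mL) incubated 30 min at 37 °C with compound, diluted from 400-fold DMSO stocks. A23187 (2 µM) then added for 10 min at 37 °C, and reaction stopped with methanol. Supernatant TXB2 measured by EIA. % inhibition versus untreated control, after subtracting no-ionophore background.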

[5] = target: T1, Prostaglandin G/H synthase 2 (Homo sapiens) (UniProt P35354); test: Inhibition of COX2 in LPS-stimulated human monocytes assessed as inhibition of arachidonic acid-stimulated PGE2 production at 100 uM pre-incubated for 30 mins before addition of arachidonic acid measured after 15 mins by EIA; format: cell-based
T1 sequence (whole entry): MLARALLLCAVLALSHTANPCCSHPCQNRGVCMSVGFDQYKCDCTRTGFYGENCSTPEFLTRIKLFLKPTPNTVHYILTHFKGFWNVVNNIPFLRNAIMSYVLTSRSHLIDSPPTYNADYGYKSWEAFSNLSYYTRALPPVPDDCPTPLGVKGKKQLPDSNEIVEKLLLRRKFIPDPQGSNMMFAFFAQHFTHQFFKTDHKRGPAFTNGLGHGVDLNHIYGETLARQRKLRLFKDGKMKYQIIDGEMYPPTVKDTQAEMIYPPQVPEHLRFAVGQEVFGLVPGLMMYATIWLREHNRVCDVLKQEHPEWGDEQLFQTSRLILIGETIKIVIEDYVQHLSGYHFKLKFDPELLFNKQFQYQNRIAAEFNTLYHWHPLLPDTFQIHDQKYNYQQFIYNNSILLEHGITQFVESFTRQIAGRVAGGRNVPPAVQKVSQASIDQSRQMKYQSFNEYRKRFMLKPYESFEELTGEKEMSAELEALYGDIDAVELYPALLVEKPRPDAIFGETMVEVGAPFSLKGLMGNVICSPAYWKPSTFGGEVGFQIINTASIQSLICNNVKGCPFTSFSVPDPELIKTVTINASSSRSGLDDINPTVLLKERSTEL
Procedure, shortened: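 Human monocytes (10⁶ cells/mL) induced with LPS for 18 h at 37 °C, 5% CO2, then resuspended in FCS-free RPMI-1640. Compound (from 200-fold DMSO stocks) added for 30 min, then arachidonic acid (100 µM) for 15 min. Supernatant PGE2 by EIA. % inhibition versus untreated control, minus no-arachidonate background.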

[6] = Antiaggregatory activity in human platelet rich plasma assessed as inhibition of collagen-induced platelet aggregation at 300 uM preincubated for 10 mins before collagen challenge measured after 10 mins by aggregometry; format: functional
Procedure, shortened: (§1)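 PRP from citrated human blood (200g, 20 min). Compound preincubated 10 min, then submaximal collagen (0.8–1.5 µg/mL) added. Light transmission recorded at 37 °C under stirring (1000 rpm) for 10 min. Vehicle 0.5% DMSO. Result is % inhibition versus control. IC50 by nonlinear regression, otherwise % inhibition at 300 µM. At least five experiments.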

Rattus norvegicus [7] = test: Antiinflammatory activity in Wistar rat assessed as inhibition of carrageenan-induced paw edema at dose equimolar to 120 mg/kg aspirin, administered intragastrically immediately after carrageenan challenge measured after 3 hrs by water plethysmometer relative to control; format: functional; conditions: po, route intragastric
Procedure, shortened: (§2)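 Male Wistar rats (180–200 g). Edema induced by intraplantar 0.1 mL of 1% carrageenan in 1% CMC into the right hindpaw. Compounds given intragastrically in 1% CMC (10 mL/kg) immediately afterwards. Aspirin at 120 mg/kg, others equimolar. Paw volume by water plethysmometer before and at 3 h. Reported as % inhibition versus vehicle (=100). Groups of 6–8, mean ± SEM, Dunnett's test.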

Rattus norvegicus [8] = test: Ulcerogenicity in Wistar rat assessed as damage in gastric mucosa-lesion index at dose equimolar to 120 mg/kg aspirin, administered intragastrically after 3 hrs by stereomicroscopy; format: toxicity, organism-based; set-up: dose 120 mg/kg, route intragastric; conditions: in vivo, po
Procedure, shortened: (§3)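 Male Wistar rats (180–200 g), fasted 24 h with water available. Groups of 8–10 given aspirin 120 mg/kg intragastrically, or equimolar doses, in 1% CMC. Killed 3 h later. Glandular mucosa examined under stereomicroscope. Each hemorrhagic lesion scored by greatest length and summed as lesion index. Mean ± SEM, ANOVA with Newman–Keuls test.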

[9] = Antiaggregatory activity in human platelet rich plasma assessed as inhibition of collagen-induced platelet aggregation preincubated for 10 mins before collagen challenge measured after 10 mins by aggregometry; format: functional; procedure, shortened: as §1
[10] = Antiaggregatory activity in human platelet rich plasma assessed as inhibition of collagen-induced platelet aggregation preincubated for 10 mins before collagen challenge measured after 10 mins by aggregometry in presence of 50 uM of sGC inhibitor ODQ; format: functional
Procedure, shortened: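 Collagen-induced aggregation in human PRP run as in the standard assay, with the sGC inhibitor ODQ (50 µM) present. Compound preincubated 10 min before submaximal collagen (0.8–1.5 µg/mL). Light transmission followed 10 min at 37 °C. At least five experiments.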

Aorta [11] = test: Vasodilatory activity in Wistar rat thoracic aorta assessed as relaxation of L-phenylephrine-induced vasoconstriction; format: functional, tissue-based
Procedure, shortened: (§4)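 Rat aortic strips equilibrated 120 min, then contracted with phenylephrine. At plateau, cumulative concentrations of vasodilator added. Tension recorded isometrically. Results given as EC50 ± SE. Where tested, ODQ was added to the bath 5 min before contraction.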

Aorta [12] = test: Vasodilatory activity in Wistar rat thoracic aorta assessed as relaxation of L-phenylephrine-induced vasoconstriction in presence of 1 uM sGC inhibitor ODQ; format: functional, tissue-based; procedure, shortened: as §4
Thromboxane A2 receptor = target: T2, Thromboxane A2 receptor (Homo sapiens, UniProt P21731); test: Antagonist activity at thromboxane receptor in human blood assessed as inhibition of U-46619-induced effect; format: functional
T2 sequence (P21731 whole entry): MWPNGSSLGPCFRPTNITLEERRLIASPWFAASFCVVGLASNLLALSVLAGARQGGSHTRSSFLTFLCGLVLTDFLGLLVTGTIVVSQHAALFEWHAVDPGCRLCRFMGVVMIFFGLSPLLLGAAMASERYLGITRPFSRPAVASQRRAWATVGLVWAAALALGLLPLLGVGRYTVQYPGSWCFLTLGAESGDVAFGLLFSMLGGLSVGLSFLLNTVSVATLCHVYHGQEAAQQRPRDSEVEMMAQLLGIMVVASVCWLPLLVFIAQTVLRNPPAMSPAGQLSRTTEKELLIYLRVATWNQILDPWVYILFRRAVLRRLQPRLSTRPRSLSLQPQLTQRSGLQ
Procedure, shortened: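 Citrated human blood pretreated with 1 mM acetylsalicylic acid; PRP made by 200g spin for 20 min. PRP incubated with compound or vehicle (0.5% DMSO), then challenged with U-46619 (0.5–2.5 µM). Aggregation recorded as light transmission at 37 °C with stirring. At least four experiments per compound.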

Rattus norvegicus [13] = test: Antiinflammatory activity in Wistar rat assessed as inhibition of carrageenan-induced paw edema at 120 mg/kg, administered intragastrically immediately after carrageenan challenge measured after 3 hrs by water plethysmometer relative to control; format: functional; conditions: po, route intragastric; procedure, shortened: as §2
[14] = Stability of the compound in phosphate buffer at pH 7.4 assessed as compound remaining at 100 uM after 3 hrs by RP-HPLC analysis; format: physicochemical; conditions: read-out: Stability
Procedure, shortened: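 Each compound was incubated in pH 7.4 aqueous buffer at a final 100 µM and held at 37 ± 0.5 °C. Aliquots taken at timed intervals were run on RP-HPLC (C18; acetonitrile/water 55:45 with 0.1% TFA; 1.2 mL/min), calibrated linearly over 1–200 µM. Remaining ester versus time was fitted to one-phase exponential decay.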

Rattus norvegicus [15] = test: Ulcerogenicity in Wistar rat assessed as damage in gastric mucosa-lesion index at 120 mg/kg, administered intragastrically after 3 hrs by stereomicroscopy; format: toxicity, organism-based; set-up: dose 120 mg/kg, route intragastric; conditions: in vivo, po; procedure, shortened: as §3

| Compound | remaining at 3 h, 100 µM [1] [%] | half-life at 100 µM [2] [min] | half-life at 200 µM [3] [min] | inhibition [4] | inhibition [5] | IC50 [9] [µM] | IC50 [10] [µM] | EC50 (Aorta [11]) [µM] | EC50 (Aorta [12]) [µM] | IC50 (Thromboxane A2 receptor) [µM] | inhibition at 300 µM [6] [%] | inhibition in vivo (Rattus norvegicus [7]) [%] | UI (Rattus norvegicus [8]) [mm] | inhibition in vivo at 120 mg/kg (Rattus norvegicus [7]; dose 120 mg/kg) [%] | Activity (Aorta [11]) | inhibition in vivo at 120 mg/kg (Rattus norvegicus [13]) [%] | remaining at 3 h, 100 µM [14] [%] | UI (Rattus norvegicus [15]) [mm] |
| --- | --- | --- | --- | --- | --- | --- | --- | --- | --- | --- | --- | --- | --- | --- | --- | --- | --- | --- |
| O=C(CCOc1nonc1S(=O)(=O)c1ccccc1)Oc1ccccc1C(=O)O | 97 | 370 | 35 | inactive | inactive | – | – | – | – | – | 2.6 | 38.8 | 0.3 | – | – | – | – | – |
| O=C(O)c1ccccc1O [SALICYLIC ACID] | – | – | – | – | – | – | – | – | – | – | – | – | 1.1 | 36.8 | – | – | – | – |
| O=C(CCOc1no[n+]([O-])c1S(=O)(=O)c1ccccc1)Oc1ccccc1C(=O)O | 96 | 360 | 30 | inactive | inactive | 7.8 | 152 | 0.014 | 0.97 | – | – | 49.6 | 0.4 | – | Dose-dependent effect | – | – | – |
| CC(=O)Oc1ccccc1C(=O)O [ASPIRIN] | 90 | – | 63 | – | – | 54 | – | – | – | – | – | – | – | – | – | 43 | 90 | 50 |
| O=C(CCOc1nonc1-c1ccccc1)Oc1ccccc1C(=O)O | 98 | 318 | 40 | inactive | inactive | – | – | – | – | – | 12 | 38.6 | 1.2 | – | – | – | – | – |
| O=C(CCOc1no[n+]([O-])c1-c1ccccc1)Oc1ccccc1C(=O)O | 98 | 288 | 35 | inactive | inactive | – | – | 11 | – | – | 17 | 37.6 | 0.3 | – | Dose-dependent effect | – | – | – |

Further lines, with some results ahead:

| remaining at 3 h, 100 µM [1] [%] | half-life at 100 µM [2] [min] | half-life at 200 µM [3] [min] | inhibition [4] | inhibition [5] | IC50 [9] [µM] | IC50 [10] [µM] | EC50 (Aorta [11]) [µM] | EC50 (Aorta [12]) [µM] | IC50 (Thromboxane A2 receptor) [µM] | Compound | inhibition at 300 µM [6] [%] | inhibition in vivo (Rattus norvegicus [7]) [%] | UI (Rattus norvegicus [8]) [mm] | inhibition in vivo at 120 mg/kg (Rattus norvegicus [7]; dose 120 mg/kg) [%] | Activity (Aorta [11]) | inhibition in vivo at 120 mg/kg (Rattus norvegicus [13]) [%] | remaining at 3 h, 100 µM [14] [%] | UI (Rattus norvegicus [15]) [mm] |
| --- | --- | --- | --- | --- | --- | --- | --- | --- | --- | --- | --- | --- | --- | --- | --- | --- | --- | --- |
| 96 | 33 | 13 | inactive | inactive | 7.3 | 88 | 0.04 | 2.4 | – | N#Cc1c(CSCC(=O)Oc2ccccc2C(=O)O)no[n+]1[O-] | – | 54.9 | 1.2 | – | Dose-dependent effect | – | – | – |
| 97 | 45 | 27 | inactive | inactive | 66 | 59 | 23 | – | 38 | NC(=O)c1c(CSCC(=O)Oc2ccccc2C(=O)O)no[n+]1[O-] | – | 39.4 | – | – | Dose-dependent effect | – | – | – |
| 96 | 38 | 14 | inactive | inactive | – | – | – | – | – | N#Cc1nonc1CSCC(=O)Oc1ccccc1C(=O)O | 36 | 38.9 | 0.2 | – | – | – | – | – |
| 97 | 50 | 27 | inactive | inactive | 144 | – | – | – | 39 | NC(=O)c1nonc1CSCC(=O)Oc1ccccc1C(=O)O | – | 39.6 | 0.3 | – | – | – | – | – |
